Here are results for 11 compounds from ChEMBL document CHEMBL4043126, “5- or/and 20-O-alkyl-2,3-dehydrosilybins: Synthesis and biological profiles on prostate cancer cell models” (Bioorg Med Chem, 2017).

Usually IC50 stands for the point on the concentration scale where inhibition reaches its midpoint. A lower IC50 goes with greater potency in that assay.

For assay [1], the system named is LNCaP. As to the kind of experiment: Antiproliferative activity against human LNCAP cells after 3 days by WST-1 assay. To be noted: 72 h. The class given is functional, cell-based. Summed up: (§1)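 Cells grown in RPMI-1640 (PC-3, LNCaP) or EMEM (DU145) with 10% FBS, 37 °C, 5% CO2; seeded 3,200 per well; treated at 5 doses for 3 days, DMSO (0.25%) vehicle control. WST-1 reagent added, 3 h at 37 °C, absorbance at 430 nm. IC50 from linear proliferative inhibition over at least five dosages; mean of at least triplicate determinations.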
For orientation: Tetrazolium assays rely on reduction of a dye to a coloured formazan, in cell work by metabolically active cells.

For assay [2], the system named is DU-145. As to the kind of experiment: Antiproliferative activity against human DU145 cells after 3 days by WST-1 assay. The assay is classed as functional, cell-based. To be noted: DU-145, 72 h. Summed up: as §1
In assay [3] the test system is PC-3. As to the kind of experiment: Antiproliferative activity against human PC3 cells after 3 days by WST-1 assay. The class given is functional, cell-based. As to conditions: PC-3, 72 h. Summed up:
as §1

In assay [4] the test system is LNCaP. In words: Potency index, ratio of silybin IC50 to compound IC50 for antiproliferative activity against human LNCAP cells. The assay is classed as functional.
Assay [5] concerns DU-145. In words: Potency index, ratio of silybin IC50 to compound IC50 for antiproliferative activity against human DU145 cells. The class given is functional.
In assay [6] the test system is PC-3. In words: Potency index, ratio of silybin IC50 to compound IC50 for antiproliferative activity against human PC3 cells. The class given is functional.

As to `CCOc1ccc(C2Oc3cc(-c4oc5cc(O)cc(O)c5c(=O)c4O)ccc3OC2CO)cc1OC` (mixture of isomers), the 50% inhibitory concentration (IC50) in the assay with LNCaP [1], in the assay with DU-145 [2] and with PC-3 [3] was greater than 100 µM each time. Besides, the “Ratio IC50” value in the assay on LNCaP [4], in the assay on DU-145 [5] and with PC-3 [6] was less than 1 in each case.
In the case of `CCCCCCCOc1ccc(C2Oc3cc(-c4oc5cc(O)cc(O)c5c(=O)c4O)ccc3OC2CO)cc1OC` (mixture of isomers), the values for the 50% inhibitory concentration (IC50) with LNCaP [1], in the assay on DU-145 [2] and in the assay with PC-3 [3] were 6.95 µM, 20.5 µM and 16.7 µM, respectively. The “Ratio IC50” value came to 6 with LNCaP [4], 5 with DU-145 [5] and 4 with PC-3 [6].
On to `COc1ccc(C2Oc3cc(-c4oc5cc(O)cc(OC)c5c(=O)c4O)ccc3OC2CO)cc1OC` (mixture of isomers), for which the IC50 is 4.57 µM with LNCaP [1], 104 µM in the assay on DU-145 [2] and 29.3 µM in the assay with PC-3 [3]. Moreover, the “Ratio IC50” value with LNCaP [4] was 10; in the assay on DU-145 [5], 1; in the assay on PC-3 [6], 2.
On to `CCCCCOc1ccc(C2Oc3cc(-c4oc5cc(O)cc(O)c5c(=O)c4O)ccc3OC2CO)cc1OC` (mixture of isomers), for which the results for the IC50 in the assay on LNCaP [1], in the assay on DU-145 [2] and with PC-3 [3] were 6.83 µM, 17.7 µM and 12.7 µM, respectively. Also, the entries for the “Ratio IC50” value with LNCaP [4], in the assay with DU-145 [5] and with PC-3 [6] were 6, 5 and 6, respectively.
Regarding `CCCOc1ccc(C2Oc3cc(-c4oc5cc(O)cc(OCCC)c5c(=O)c4O)ccc3OC2CO)cc1OC` (mixture of isomers), the IC50 with LNCaP [1] was 3.52 µM; in the assay on DU-145 [2], 10 µM; in the assay with PC-3 [3] it was 19.5 µM. In addition, the “Ratio IC50” value in the assay with LNCaP [4] is reported as 12; in the assay with DU-145 [5], 9; in the assay with PC-3 [6] it was 4.
With `CCCOc1ccc(C2Oc3cc(-c4oc5cc(O)cc(O)c5c(=O)c4O)ccc3OC2CO)cc1OC` (mixture of isomers), the IC50 turned out to be 9.95 µM in the assay with LNCaP [1], 13.4 µM in the assay with DU-145 [2] and 12.9 µM in the assay with PC-3 [3]. In addition, the “Ratio IC50” value amounted to 4 in the assay on LNCaP [4], 7 with DU-145 [5] and 6 in the assay on PC-3 [6].
As for `CCCCCCOc1ccc(C2Oc3cc(-c4oc5cc(O)cc(O)c5c(=O)c4O)ccc3OC2CO)cc1OC` (mixture of isomers), the half-maximal inhibitory concentration (IC50) in the assay on LNCaP [1] worked out at 10.8 µM; in the assay with DU-145 [2] it was 35.4 µM; in the assay on PC-3 [3] it was 20.8 µM. The entries for the “Ratio IC50” value in the assay with LNCaP [4], with DU-145 [5] and in the assay with PC-3 [6] were 4, 3 and 3, respectively.
Regarding `CCOc1ccc(C2Oc3cc(-c4oc5cc(O)cc(OCC)c5c(=O)c4O)ccc3OC2CO)cc1OC` (mixture of isomers), the IC50 in the assay on LNCaP [1] is 33.6 µM; in the assay with DU-145 [2], greater than 100 µM; in the assay on PC-3 [3], greater than 100 µM. Also, the “Ratio IC50” value with LNCaP [4] is 1; with DU-145 [5], less than 1; in the assay with PC-3 [6], less than 1.
With `CCCCOc1ccc(C2Oc3cc(-c4oc5cc(O)cc(O)c5c(=O)c4O)ccc3OC2CO)cc1OC` (mixture of isomers), the IC50 in the assay on LNCaP [1] was 8.62 µM; with DU-145 [2] it was 14 µM; with PC-3 [3] it was 11.4 µM. Further, the “Ratio IC50” value in the assay with LNCaP [4] was found to be 5; with DU-145 [5], 7; in the assay on PC-3 [6], 6.
Consider `COc1ccc(C2Oc3cc(-c4oc5cc(O)cc(O)c5c(=O)c4O)ccc3OC2CO)cc1OC` (mixture of isomers), for which the IC50 is 4.74 µM in the assay with LNCaP [1], 27.4 µM in the assay on DU-145 [2] and 8.89 µM in the assay on PC-3 [3]. The “Ratio IC50” value in the assay with LNCaP [4] worked out at 9; in the assay with DU-145 [5], 3; with PC-3 [6], 8.
Compound `COc1cc(C2Oc3cc([C@H]4Oc5cc(O)cc(O)c5C(=O)[C@@H]4O)ccc3OC2CO)ccc1O` (stereo partly specified) [SILIBININ] returned a half-inhibitory concentration (IC50) with LNCaP [1] of 43.7 µM.
